From ChEMBL document CHEMBL2021764, “2-Aminothiophenes as building blocks in heterocyclic synthesis: synthesis and antimicrobial evaluation of a new class of pyrido[1,2-a]thieno[3,2-e]pyrimidine, quinoline and pyridin-2-one derivatives” (2012) come the findings set out here.

Format in all cases: functional
Test [1] deals with Escherichia coli. The experiment in a line: Antibacterial activity against Escherichia coli 124300 at 1 mg/ml after 24 hrs by agar-well diffusion technique. Particulars: Escherichia coli, 124300, 24 h; read-out: DIZ. The procedure, abridged:
(§1)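 Each bacterial strain (0.1 ml) was spread on nutrient agar, and 4 mm wells were cut with a sterile cork borer. Wells were loaded with test chemical at a final 1 mg ml^-1, then incubated at 37 °C for 24 h. Inhibition zone diameters around the wells were measured, averaged over 3 replicas.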
On the technique in general: A growth-free zone around the sample is the usual read-out of agar diffusion tests.

For test [2], the system named is Pseudomonas aeruginosa. As to the kind of experiment: Antibacterial activity against Pseudomonas aeruginosa 155250A at 1 mg/ml after 24 hrs by agar-well diffusion technique. Particulars: read-out: DIZ. The procedure, abridged: as §1
The test system of test [3] is Serratia marcescens. As to the kind of experiment: Antibacterial activity against Serratia marcescens 155449 at 1 mg/ml after 24 hrs by agar-well diffusion technique. Particulars: Serratia marcescens, 155449, 24 h; read-out: DIZ. The gist of the method: as §1
The test system of test [4] is Bacillus subtilis. The experiment in a line: Antibacterial activity against Bacillus subtilis 154921 at 1 mg/ml after 24 hrs by agar-well diffusion technique. As to conditions: Bacillus subtilis, 154921, 24 h; read-out: DIZ. The gist of the method: as §1
The test system of test [5] is Staphylococcus aureus. The experiment in a line: Antibacterial activity against Staphylococcus aureus 155554A at 1 mg/ml after 24 hrs by agar-well diffusion technique. Particulars: read-out: DIZ. The gist of the method: as §1
Test [6] deals with Candida albicans. The experiment in a line: Antifungal activity against Candida albicans 155965 at 1 mg/ml after 48 hrs by agar-well diffusion technique. Particulars: Candida albicans, 155965, 48 h; read-out: DIZ. The gist of the method:
(§2)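 Yeast (0.1 ml) was spread on potato dextrose agar, and 4 mm wells were cut with a sterile cork borer. Wells were loaded with test chemical at a final 1 mg ml^-1, then incubated at 25 °C for 48 h. Inhibition zones around the wells were measured, averaged over 3 replicas.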

Test [7] concerns Saccharomyces cerevisiae. As to the kind of experiment: Antifungal activity against Saccharomyces cerevisiae 156250 at 1 mg/ml after 48 hrs by agar-well diffusion technique. As to conditions: Saccharomyces cerevisiae, 156250, 48 h; read-out: DIZ. The procedure, abridged:
as §2

As to `COc1ccc(-c2c(C#N)c(=N)n3c([nH]c(=O)c4c(-c5ccccc5)csc43)c2C#N)cc1`, the zone of inhibition at 1000 µg/mL in test [1] came to 3.3 mm; in test [2], 14 mm; in test [3] it was 2 mm; in test [4], 2 mm; in test [5] it was 0 mm; in test [6], 0 mm. The zone of inhibition at 1000 µg/mL in test [7] is 0 mm.
As for `N#Cc1c(-c2ccccc2)csc1N`, the zone of inhibition at 1000 µg/mL was 10.6 mm in test [1]; 10.6 mm in test [2]; 11.3 mm in test [3]; 14.6 mm in test [4]; 21 mm in test [5]; 18 mm in test [6]. Besides, in test [7], the zone of inhibition at 1000 µg/mL was determined as 16 mm.
As for `N#Cc1c(-c2ccc(Cl)cc2)csc1N`, the zone of inhibition at 1000 µg/mL in test [1] is 4 mm; in test [2] it was 5 mm; in test [3], 0 mm; in test [4], 11 mm; in test [5], 6.6 mm; in test [6], 2.6 mm. For the same compound, the zone of inhibition at 1000 µg/mL in test [7] was 7 mm.
In the case of `CN(C)/C=C(\C#N)C(=O)Nc1scc(-c2ccccc2)c1C#N`, the zone of inhibition at 1000 µg/mL in test [1] was 4 mm; in test [2], 10.8 mm; in test [3], 3.3 mm; in test [4], 1.6 mm; in test [5], 0 mm; in test [6], 4 mm. Further, in test [7], the zone of inhibition at 1000 µg/mL turned out to be 1.3 mm.
`N#Cc1c(-c2cccs2)c(C#N)c2[nH]c(=O)c3c(-c4ccccc4)csc3n2c1=N`: the zone of inhibition at 1000 µg/mL in test [1] came out at 4 mm; in test [2] it was 11.3 mm; in test [3] it was 0 mm; in test [4], 3.3 mm; in test [5], 0 mm; in test [6] it was 0 mm. For the same compound, in test [7], the zone of inhibition at 1000 µg/mL amounted to 0 mm.
For `COc1ccc(-c2c(C#N)c(=N)n3c([nH]c(=O)c4c(-c5ccc(Cl)cc5)csc43)c2C#N)cc1`, the zone of inhibition at 1000 µg/mL in test [1] worked out at 4 mm; in test [2] it was 13.1 mm; in test [3], 4 mm; in test [4], 2 mm; in test [5] it was 0 mm; in test [6], 0 mm. The zone of inhibition at 1000 µg/mL in test [7] was 0 mm.
On to `N#Cc1c(-c2cccs2)c(C#N)c2[nH]c(=O)c3c(-c4ccc(Cl)cc4)csc3n2c1=N`, for which the zone of inhibition at 1000 µg/mL was 4 mm in test [1]; 10.6 mm in test [2]; 2.6 mm in test [3]; 2 mm in test [4]; 0 mm in test [5]; 12 mm in test [6]. Also, the zone of inhibition at 1000 µg/mL in test [7] was determined as 0 mm.
For `N#Cc1cc(C#N)c2[nH]c(=O)c3c(-c4ccccc4)csc3n2c1=N`, the zone of inhibition at 1000 µg/mL in test [1] worked out at 4 mm; in test [2] it was 9 mm; in test [3], 6.6 mm; in test [4] it was 2 mm; in test [5] it was 0 mm; in test [6] it was 2.6 mm. The zone of inhibition at 1000 µg/mL in test [7] was determined as 1.3 mm.
Turning to `N#Cc1cc(C#N)c2[nH]c(=O)c3c(-c4ccc(Cl)cc4)csc3n2c1=N`, the zone of inhibition at 1000 µg/mL was found to be 2 mm in test [1]; 8 mm in test [2]; 3.3 mm in test [3]; 6 mm in test [4]; 2.6 mm in test [5]; 0 mm in test [6]. Besides, the zone of inhibition at 1000 µg/mL in test [7] turned out to be 0 mm.
`N#Cc1c(-c2ccccc2)csc1NC(=O)c1cc2ccccc2[nH]c1=O`: the zone of inhibition at 1000 µg/mL in test [1] came out at 8.6 mm; in test [2], 10 mm; in test [3], 6 mm; in test [4], 11 mm; in test [5], 12 mm; in test [6] it was 16 mm. For the same compound, the zone of inhibition at 1000 µg/mL in test [7] worked out at 14 mm.
Turning to `N#Cc1c(-c2ccc(Cl)cc2)csc1NC(=O)c1cc2ccccc2[nH]c1=O`, the zone of inhibition at 1000 µg/mL was 8 mm in test [1], 11 mm in test [2], 10.5 mm in test [4] and 8 mm in test [5].
On to `CCOC(=O)c1sc(NC(=O)/C(C#N)=N/Nc2ccccc2)c(C#N)c1C`, for which the zone of inhibition at 1000 µg/mL in test [1] was 0 mm; in test [2] it was 6 mm; in test [3] it was 2.6 mm; in test [4] it was 13 mm; in test [5], 14 mm; in test [6], 0 mm. Also, the zone of inhibition at 1000 µg/mL in test [7] amounted to 0 mm.
For `N#CCC(=O)Nc1scc(-c2ccccc2)c1C#N`, the zone of inhibition at 1000 µg/mL worked out at 4 mm in test [1]; 4 mm in test [2]; 2 mm in test [3]; 2 mm in test [4]; 0 mm in test [5]; 4 mm in test [6]. Further, the zone of inhibition at 1000 µg/mL in test [7] turned out to be 2.6 mm.
With `N#CCC(=O)Nc1scc(-c2ccc(Cl)cc2)c1C#N`, the zone of inhibition at 1000 µg/mL amounted to 4 mm in test [1]; 4 mm in test [2]; 1.3 mm in test [3]; 4.6 mm in test [4]; 0 mm in test [5]; 0 mm in test [6]. In addition, the zone of inhibition at 1000 µg/mL in test [7] came to 3 mm.
`CCOC(=O)c1sc(NC(=O)CC#N)c(C#N)c1C`: the zone of inhibition at 1000 µg/mL stood at 7 mm in test [1], 7 mm in test [4], 0 mm in test [6] and 0 mm in test [7].
Turning to `CN(C)/C=C(\C#N)C(=O)Nc1scc(-c2ccc(Cl)cc2)c1C#N`, the zone of inhibition at 1000 µg/mL in test [1] was found to be 4 mm; in test [2], 4 mm; in test [3] it was 7 mm; in test [4], 1 mm; in test [5], 0 mm; in test [6] it was 0 mm. In test [7], the zone of inhibition at 1000 µg/mL was found to be 1.3 mm.
`N#Cc1c(-c2ccc([N+](=O)[O-])cc2)c(C#N)c2[nH]c(=O)c3c(-c4ccccc4)csc3n2c1=N`: the zone of inhibition at 1000 µg/mL in test [1] is 4 mm; in test [3], 4.6 mm; in test [4] it was 2 mm; in test [5], 0 mm; in test [6] it was 0 mm; in test [7] it was 0 mm.
On to `N#Cc1c(-c2ccc(Cl)cc2)c(C#N)c2[nH]c(=O)c3c(-c4ccccc4)csc3n2c1=N`, for which the zone of inhibition at 1000 µg/mL in test [1] was determined as 4.6 mm; in test [3], 3.3 mm; in test [4], 1.6 mm; in test [5], 0 mm; in test [6] it was 0 mm; in test [7] it was 1.3 mm.
